Assay results from paper PMC4128174 (European journal of medicinal chemistry, 2014).
Substitutions are numbered along the chain they refer to.

Legend:
[1] = target: T1, IDE E341A (Homo sapiens, UniProt P14735, E341A); experiment: Hydrolysis of dual labelled Aβ16–23 by the E341A exosite mutant; assay type: biochemical
T1 sequence (P14735 1-1019 E341A): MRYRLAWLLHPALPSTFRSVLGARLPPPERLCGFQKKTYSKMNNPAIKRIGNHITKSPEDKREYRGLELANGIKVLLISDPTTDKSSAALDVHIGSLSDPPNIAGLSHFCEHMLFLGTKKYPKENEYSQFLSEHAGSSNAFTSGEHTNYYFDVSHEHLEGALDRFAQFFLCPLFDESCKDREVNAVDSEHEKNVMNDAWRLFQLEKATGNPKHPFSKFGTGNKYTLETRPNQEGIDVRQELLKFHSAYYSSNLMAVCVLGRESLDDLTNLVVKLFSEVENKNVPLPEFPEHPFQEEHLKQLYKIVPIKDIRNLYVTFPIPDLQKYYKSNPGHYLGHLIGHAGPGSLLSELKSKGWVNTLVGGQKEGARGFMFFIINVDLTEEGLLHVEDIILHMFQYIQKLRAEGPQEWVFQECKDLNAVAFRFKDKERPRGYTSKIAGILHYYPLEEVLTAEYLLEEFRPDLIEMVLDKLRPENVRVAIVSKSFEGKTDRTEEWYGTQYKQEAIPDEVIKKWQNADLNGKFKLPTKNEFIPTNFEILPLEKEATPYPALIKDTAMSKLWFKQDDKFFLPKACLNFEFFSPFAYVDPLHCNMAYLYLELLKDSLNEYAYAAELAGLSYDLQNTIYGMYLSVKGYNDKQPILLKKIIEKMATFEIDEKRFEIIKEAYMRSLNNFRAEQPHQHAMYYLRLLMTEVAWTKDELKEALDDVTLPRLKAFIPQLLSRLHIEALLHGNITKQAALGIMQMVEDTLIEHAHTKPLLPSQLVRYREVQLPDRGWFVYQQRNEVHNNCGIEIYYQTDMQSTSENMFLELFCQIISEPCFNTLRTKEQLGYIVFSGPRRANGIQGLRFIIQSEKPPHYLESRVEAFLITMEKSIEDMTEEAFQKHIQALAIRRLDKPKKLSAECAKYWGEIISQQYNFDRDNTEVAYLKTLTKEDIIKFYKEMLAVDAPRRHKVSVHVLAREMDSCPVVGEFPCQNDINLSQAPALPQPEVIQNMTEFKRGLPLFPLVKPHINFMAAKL

[2] = target: T2, Human recombinant IDE (IDEwt) (Homo sapiens, UniProt P14735); assay type: biochemical; details: for activity on Aβ16–23 hydrolysis (in words): IDEwt
T2 sequence (P14735 1-1019): T1 sequence (P14735 1-1019 E341A) with A341E

[3] = Cell permeability; assay type: in vitro ADME
[4] = test system: β-pancreatic cells; experiment: Insulin secretion by β-pancreatic cells; assay type: cell-based
[5] = test system: hepatocytes; experiment: Repression of PEPCK by insulin on hepatocytes; assay type: cell-based
[6] = Solubility in PBS from a DMSO stock solution; assay type: physicochemical
[7] = Cell medium stability; assay type: in vitro ADME
[8] = LogD7.4, PBS/octanol partition from a DMSO stock solution; assay type: physicochemical; details: compared with 5
[9] = target: T3, hIDE (Homo sapiens, UniProt P14735); experiment: Hydrolysis of unlabelled native insulin by hIDE; assay type: biochemical; details: at 100µM
T3 sequence (P14735 1-1019): T1 sequence (P14735 1-1019 E341A) with A341E

[10] = test system: SH-SY5Y neuroblastoma cells (APPswe, APPwt); experiment: Cellular assay in the amyloid pathway; assay type: cell-based, human
How it was run: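 SH-SY5Y cells stably expressing human APP751 Swedish or […], grown in DMEM/10% FCS at 37 °C, 5% CO2. Treated 24 h after seeding with vehicle or test compound (10 mM DMSO stock). Medium cleared at 1000 × g and assayed by ELISA: Aβ1–40 diluted 1:10, Aβ1–42 undiluted. Duplicates from three experiments, normalised to untreated cells. RIPA lysates immunoblotted: 12 µg Bis-Tris gel; CTFs 30 µg Tris-Tricine gel.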

[11] = 0.1 or 10 µM, 24 h and 48 h, APPswe and APPwt SY5Y

COC(=O)[C@H](Cc1c[nH]cn1)NC(=O)CN(CC(=O)O)Cc1ccccc1 [Compound 1, (S)-2-[2-(Benzyl-carboxymethyl-amino)-acetylamino]-3-(1H-imidazol-4-yl)-propionic acid methyl ester]
behaviour as inhibitor [1]: full inhibitor

COC(=O)[C@H](Cc1ccccc1)NC(=O)CN(CC(=O)O)Cc1ccccc1 [Compound 6, (S)-2-(2-(Benzyl-carboxymethyl-amino)-acetylamino)-3-phenyl-propionic acid methyl ester]
activity on Aβ16–23 hydrolysis (in words) [2]: completely abolish activity

CNC(=O)[C@H](Cc1c[nH]cn1)NC(=O)CN(CCCc1ccccc1)CC(=O)O [Compound 5, ((((S)-2-(1H-Imidazol-4-yl)-1-methylcarbamoyl-ethylcarbamoyl)-methyl)-(3-phenylpropyl)-amino)-acetic acid]
crossing of cell membranes (in words) [3]: does not cross easily cell membranes

CNC(=O)[C@H](Cc1c[nH]cn1)NC(=O)CN(CCCc1ccccc1)CC(=O)OC [Compound 8, ((((S)-2-(1H-Imidazol-4-yl)-1-methylcarbamoyl-ethyl-carbamoyl)-methyl)-(3-phenylpropyl)-amino)-acetic acid methyl ester]
level of insulin secreted by β-pancreatic cells [4]: did neither affect | repression of PEPCK by insulin on hepatocytes [5]: nor modify | solubility (in words) [6]: good solubility | half-life [7]: 11.3 h | logD7.4 (in words) [8]: higher | residual activation of insulin hydrolysis [9]: 50 % of 5 activity | effect on APP holoproteins and on CTFs [10]: No effect | extracellular levels of Aβ1–40 [10, 11]: dose-dependent increase | extracellular levels of Aβ1–42 [10, 11]: dose-dependent increase

O=C(O)CN(CCN(CC(=O)O)CC(=O)O)CC(=O)O [EDTA, reference compound]
inhibition by reference inhibitor ([2]; at 2 mM): 100%

COC(=O)[C@H](Cc1c[nH]cn1)NC(=O)CN(CC(=O)O)C(=O)c1ccccc1 [Compound 7, (S)-2-(2-(Benzoyl-carboxymethyl-amino)-acetylamino)-3-(1H-imidazol-4-yl)-propionic acid methyl ester]
activity on Aβ16–23 hydrolysis (in words) [2]: completely abolish activity
